Here are results for two compounds from ChEMBL document CHEMBL1926642, “Relevance of the C-5 position to schweinfurthin induced cytotoxicity” (2011).

What all share (format): functional
One assay relates to SNB-19. As to the kind of experiment: Cytotoxicity against human SNB19 cells assessed as cell growth at 10 uM after 48 hrs by sulforhodamine B assay relative to control. Particulars: SNB-19, 48 h, read-out: Activity. The procedure, abridged:
(§1)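 Compounds went through the NCI 60 cell-line screen, whose current protocol tests first at a single dose.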
(In SRB staining, fixed cells bind dye roughly in proportion to their protein.)

For another assay, the system named is SF-295. As to the kind of experiment: Cytotoxicity against human SF295 cells assessed as cell growth at 10 uM after 48 hrs by sulforhodamine B assay relative to control. Conditions: SF-295, 48 h, read-out: Activity. A digest of the protocol: as §1
The test system of a further assay is U-251. In words: Cytotoxicity against human U251 cells assessed as cell growth at 10 uM after 48 hrs by sulforhodamine B assay relative to control. Conditions: U-251, 48 h, read-out: Activity.
Assay [1] in a line: Cytotoxicity against human Hs 578T cells assessed as cell growth at 10 uM after 48 hrs by sulforhodamine B assay relative to control. Particulars: read-out: Activity. The procedure, abridged: as §1
The next assay concerns HT-29. As to the kind of experiment: Cytotoxicity against human HT-29 cells assessed as cell growth at 10 uM after 48 hrs by sulforhodamine B assay relative to control. Particulars: HT-29, 48 h, read-out: Activity. The procedure, abridged: as §1
For the next assay, the system named is IGROV-1. In words: Cytotoxicity against human IGROV1 cells assessed as cell growth at 10 uM after 48 hrs by sulforhodamine B assay relative to control. Conditions: IGROV-1, 48 h, read-out: Activity. A digest of the protocol: as §1
A further assay concerns A549. In words: Cytotoxicity against human A549/ATCC cells assessed as cell growth at 10 uM after 48 hrs by sulforhodamine B assay relative to control. Conditions: A549, 48 h, read-out: Activity. A digest of the protocol:
as §1

Another assay has as its system LOX IMVI. As to the kind of experiment: Cytotoxicity against human LOXIMVI cells assessed as cell growth at 10 uM after 48 hrs by sulforhodamine B assay relative to control. Particulars: read-out: Activity. The procedure, abridged:
as §1

A further assay concerns NCI-H322M. In words: Cytotoxicity against human NCI-H322M cells assessed as cell growth at 10 uM after 48 hrs by sulforhodamine B assay relative to control. Conditions: read-out: Activity. A digest of the protocol: as §1
The test system of a further assay is OVCAR-3. As to the kind of experiment: Cytotoxicity against human OVCAR3 cells assessed as cell growth at 10 uM after 48 hrs by sulforhodamine B assay relative to control. Particulars: OVCAR-3, 48 h, read-out: Activity. The procedure, abridged:
as §1

Another assay concerns RPMI-8226. As to the kind of experiment: Cytotoxicity against human RPMI8226 cells assessed as cell growth at 10 uM after 48 hrs by sulforhodamine B assay relative to control. Particulars: RPMI-8226, 48 h, read-out: Activity. The procedure, abridged:
as §1

Another assay relates to KM12. In words: Cytotoxicity against human KM12 cells assessed as cell growth at 10 uM after 48 hrs by sulforhodamine B assay relative to control. Conditions: KM12, 48 h, read-out: Activity. A digest of the protocol: as §1
In a further assay the test system is NCI-H522. As to the kind of experiment: Cytotoxicity against human NCI-H522 cells assessed as cell growth at 10 uM after 48 hrs by sulforhodamine B assay relative to control. Conditions: NCI-H522, 48 h, read-out: Activity. The procedure, abridged:
as §1

In the next assay the test system is MOLT-4. In words: Cytotoxicity against human MOLT4 cells assessed as cell growth at 10 uM after 48 hrs by sulforhodamine B assay relative to control. Conditions: MOLT-4, 48 h, read-out: Activity. A digest of the protocol:
as §1

The subject of another assay is TK-10. As to the kind of experiment: Cytotoxicity against human TK10 cells assessed as cell growth at 10 uM after 48 hrs by sulforhodamine B assay relative to control. Conditions: TK-10, 48 h, read-out: Activity.
Another assay deals with SW-620. In words: Cytotoxicity against human SW620 cells assessed as cell growth at 10 uM after 48 hrs by sulforhodamine B assay relative to control. Particulars: SW-620, 48 h, read-out: Activity.
A further assay concerns K562. As to the kind of experiment: Cytotoxicity against human K562 cells assessed as cell growth at 10 uM after 48 hrs by sulforhodamine B assay relative to control. Conditions: K562, 48 h, read-out: Activity. A digest of the protocol:
as §1

A further assay relates to A498. As to the kind of experiment: Cytotoxicity against human A498 cells assessed as cell growth at 10 uM after 48 hrs by sulforhodamine B assay relative to control. Conditions: A498, 48 h, read-out: Activity. A digest of the protocol:
as §1

In the next assay the test system is UACC-62. In words: Cytotoxicity against human UACC62 cells assessed as cell growth at 10 uM after 48 hrs by sulforhodamine B assay relative to control. Conditions: UACC-62, 48 h, read-out: Activity.
The test system of a further assay is UACC-257. As to the kind of experiment: Cytotoxicity against human UACC257 cells assessed as cell growth at 10 uM after 48 hrs by sulforhodamine B assay relative to control. Conditions: UACC-257, 48 h, read-out: Activity.
In a further assay the test system is Malme-3M. In words: Cytotoxicity against human MALME-3M cells assessed as cell growth at 10 uM after 48 hrs by sulforhodamine B assay relative to control. Particulars: read-out: Activity. The procedure, abridged: as §1
In the next assay the test system is HCT-116. As to the kind of experiment: Cytotoxicity against human HCT116 cells assessed as cell growth at 10 uM after 48 hrs by sulforhodamine B assay relative to control. Particulars: HCT-116, 48 h, read-out: Activity. A digest of the protocol: as §1

For `COc1cc(/C=C/c2cc(Br)c3c(c2)C[C@@H]2C(C)(C)[C@H](O)CC[C@@]2(C)O3)cc(O)c1C/C=C(\C)CCC=C(C)C`, the growth at 10 µM turned out to be 106% in the assay on SNB-19; 109% in the assay with SF-295; 86.3% with U-251; 64.3% in [1]; 74.5% in the assay with HT-29; 63.1% with IGROV-1. Moreover, the growth at 10 µM worked out at 94.7% in the assay on A549; 105% with LOX IMVI; 102% in the assay with NCI-H322M; 88.2% in the assay on OVCAR-3; 75% in the assay on RPMI-8226; 97.3% with KM12. For the same compound, the growth at 10 µM in the assay with NCI-H522 came to 81.5%; in the assay on MOLT-4, 74.1%; with TK-10 it was 113%; in the assay on SW-620 it was 119%; in the assay with K562, 79.9%; in the assay on A498 it was 94.7%. Besides, the growth at 10 µM in the assay on UACC-62 stood at 104%; with UACC-257 it was 100%; in the assay with Malme-3M it was 115%; in the assay with HCT-116 it was 84.5%.
Consider `COCc1cc(/C=C/c2cc(O)c(C/C=C(\C)CCC=C(C)C)c(OC)c2)cc2c1O[C@]1(C)CC[C@@H](O)C(C)(C)[C@H]1C2`, for which the growth at 10 µM in the assay on SNB-19 was determined as 96.4%; in the assay with SF-295, 133%; with U-251 it was 83.6%; in [1], 82.8%; in the assay with HT-29, 47.9%; with IGROV-1, 65.3%. Further, the growth at 10 µM is 104% with A549; 92.7% in the assay on LOX IMVI; 167% in the assay on NCI-H322M; 94.8% in the assay with OVCAR-3; 65.9% in the assay on RPMI-8226; 123% in the assay on KM12. Moreover, the growth at 10 µM was 72.2% in the assay with NCI-H522; 70.4% in the assay on MOLT-4; 129% in the assay on SW-620; 72% in the assay on K562; 140% in the assay with A498; 90.7% in the assay with UACC-62. Also, the growth at 10 µM in the assay on UACC-257 stood at 116%; in the assay on HCT-116, 68.5%.
